These results are taken from ChEMBL document CHEMBL1133285, “Simple bi- and tricyclic inhibitors of human steroid 5alpha-reductase” (Bioorg Med Chem Lett, 2000).

In assay [1] the target is T1, 3-oxo-5-alpha-steroid 4-dehydrogenase 2 (Homo sapiens, UniProt P31213).
T1 sequence (P31213 whole entry): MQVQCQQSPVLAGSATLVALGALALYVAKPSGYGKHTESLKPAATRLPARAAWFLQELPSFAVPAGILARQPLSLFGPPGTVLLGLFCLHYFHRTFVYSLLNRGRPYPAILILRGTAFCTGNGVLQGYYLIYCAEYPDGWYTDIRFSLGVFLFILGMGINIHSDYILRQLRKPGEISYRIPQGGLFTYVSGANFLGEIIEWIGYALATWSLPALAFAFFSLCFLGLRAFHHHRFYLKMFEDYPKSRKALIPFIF
In words: In vitro inhibitory activity against Steroid 5-alpha-reductase type 2. A digest of the protocol:
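Type 2 SR enzyme preparation, with inhibitors prepared and tested as in the type 1 assay. The mixture of labelled (80 nM) and unlabelled testosterone substrate is incubated 1 h at 37 °C. Androgens are separated by HPLC and quantified by in-line flow radioactivity detection. The assay is calibrated with known type 2 inhibitors.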

Assay [2] has as its target T2, 3-oxo-5-alpha-steroid 4-dehydrogenase 1 (Homo sapiens, UniProt P18405).
T2 sequence (P18405 whole entry): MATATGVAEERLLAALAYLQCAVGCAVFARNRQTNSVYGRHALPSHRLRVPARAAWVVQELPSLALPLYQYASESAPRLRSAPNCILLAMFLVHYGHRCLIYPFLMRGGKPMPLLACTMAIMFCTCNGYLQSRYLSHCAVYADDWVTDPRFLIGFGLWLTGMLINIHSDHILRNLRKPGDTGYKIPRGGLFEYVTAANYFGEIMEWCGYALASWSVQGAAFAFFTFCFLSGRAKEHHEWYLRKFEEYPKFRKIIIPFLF
In words: In vitro inhibitory activity against Steroid 5-alpha-reductase type I.

Assay [3] has as its target T3, 3-oxo-5-alpha-steroid 4-dehydrogenase 2 (Homo sapiens) (UniProt P31213).
T3 sequence (whole entry): T1 sequence (P31213 whole entry)
In words: In vitro inhibitory activity against Steroid 5-alpha-reductase type 2 at a concentration of 10 uM.

In assay [4] the target is T3, 3-oxo-5-alpha-steroid 4-dehydrogenase 2 (Homo sapiens). In words: In vitro inhibitory activity against Steroid 5-alpha-reductase type 2 at a concentration of 40 uM.

For `CN1CC(c2ccc(/N=N/c3ccccc3)cc2)CCC1=O` (centres undefined), the IC50 was found to be 579 nM in assay [1] and 302 nM in assay [2]. Turning to `O=C(O)c1ccc2c(c1)CCc1cc(Br)ccc1-2`, the inhibition in assay [3] is 20%. In turn, `CN1C(=O)CC[C@@]2(C)C1=CCc1cc(Cl)ccc12` gave an IC50 in assay [2] of 120 nM. As for `CN1CC(c2ccc(/C=C/c3ccccc3)cc2)CCC1=O` (centres undefined), the results for the 50% inhibitory concentration (IC50) in assay [1] and in assay [2] were 617 nM and 107 nM, respectively. For `O=C(O)c1ccc2c(c1)CCc1cc(/C=C/c3ccccc3)ccc1-2` the same measures were 340 nM and 152 nM. In assay [2], `CN1C(=S)CC[C@@H]2c3ccccc3CC[C@H]21` displayed a concentration for half-maximal inhibition (IC50) of 1450 nM. The compound further had an inhibition in assay [4] of 19.9%. For `CN1CC(c2ccccc2)CCC1=O` (centres undefined), the IC50 in assay [2] worked out at 2480 nM. The compound further came in with an inhibition in assay [4] of 13.5%. For `CN1C(=S)CC[C@@]2(C)C1=CCc1cc(Cl)ccc12`, in that order: 377 nM and 13.2%. For `CN1CC(c2ccc(Cl)cc2)CCC1=S` (centres undefined), in that order: 3360 nM and 14%. For `CN1CC(c2ccc(Cl)cc2)CCC1=O` (centres undefined), the IC50 in assay [2] worked out at 1690 nM. In other words, the single-digit micromolar range. Compound `CN1C(=S)CC[C@]2(C)c3ccc(Cl)cc3CC[C@@H]12` gave a concentration for half-maximal inhibition (IC50) in assay [2] of 183 nM. The compound also showed an inhibition in assay [4] of 21.6%.

In general, IC50 refers to the concentration that gives 50% inhibition. High values mean weaker potency in that assay, low ones greater potency in that assay. In general, inhibition refers to the relative decrease from the control value, in per cent. The low end stands for little suppression, the high end for strong suppression.
